Screening data deposited in PubChem BioAssay by The Scripps Research Institute Molecular Screening Center.
In the library only some 1.8% were active in any assay of this set; here they are far more common.
M5 PAM = potentiates acetylcholine response at human M5 receptor. activation, % at 3 µM. P08912. hit rate 0.3% among 360,000. AID 624038. CHO-K1 hM5, Fluo-8 calcium, ACh EC20 PAM; 0% = ACh EC20, 100% = ACh EC100;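 active = activation above the run cutoff, the mean activation of all test compounds plus 3 SD, cut at about 18% in these data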
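Probe or stimulus: acetylcholine, EC20 level; Assay system: human M5 receptor in CHO-K1 cells; Schedule: compound preincubation 140 s before EC20 acetylcholine addition; Technique: intracellular calcium via Fluo-8 fluorescence; Dosing: single-point, 3 µM nominal; Read-out basis: percent activation from peak-over-basal fluorescence ratio, scaled EC20-to-EC100 acetylcholine; Repeats: one well per compound, no replicates.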
M5 antag = antagonists of human muscarinic M5 receptor (CHRM5). hit rate 0.59% among 360,000. CHO-hM5 cells, Fluo-8 calcium fluorescence, ACh EC80. AID 624040. inhibition, % at 3 µM;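 active = inhibition above a per-plate cutoff, the mean of that plate's test compounds plus 3 SD, cut at about 27% in these data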;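 note: 0% = acetylcholine EC80 with DMSO and 100% = DMSO without agonist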
CHRM4 agonist = agonists of human muscarinic M4 receptor (CHRM4); CHO-K1 hM4/Gqi5, Fluo-8 calcium fluorescence; vehicle 0%, full acetylcholine response 100%; activation, % at 3 µM; hit rate 0.14% among 360,000; AID 624127;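 active = activation above the run mean over all test wells plus 3 SD, cut at about 32% in these data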;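 note: peak over basal fluorescence ratio per well then scaled between controls; 0% = DMSO wells and 100% = acetylcholine at EC100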
Target sequence (P08173 whole entry, looked up): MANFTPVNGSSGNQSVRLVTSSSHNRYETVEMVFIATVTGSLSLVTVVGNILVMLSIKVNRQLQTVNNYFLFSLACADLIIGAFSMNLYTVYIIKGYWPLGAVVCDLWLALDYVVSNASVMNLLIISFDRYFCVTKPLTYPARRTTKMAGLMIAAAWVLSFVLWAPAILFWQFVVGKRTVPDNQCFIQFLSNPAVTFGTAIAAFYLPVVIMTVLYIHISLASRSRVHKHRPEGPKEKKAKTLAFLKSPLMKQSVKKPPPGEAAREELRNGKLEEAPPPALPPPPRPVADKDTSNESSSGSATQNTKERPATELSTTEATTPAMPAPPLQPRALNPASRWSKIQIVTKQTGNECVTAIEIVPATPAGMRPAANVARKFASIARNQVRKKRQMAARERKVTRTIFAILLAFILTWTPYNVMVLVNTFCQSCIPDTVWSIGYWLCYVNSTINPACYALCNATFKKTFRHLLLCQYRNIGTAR
M4 PAM = potentiates acetylcholine response at human M4 receptor | activation, % at 3 µM | AID 624126 | CHO-K1 hM4/Gqi5, Fluo-8 calcium fluorescence, ACh EC20; 0% = ACh EC20, 100% = maximal ACh | hit rate 0.4% among 360,000;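 active = activation above its plate's cutoff, the mean activation of sample wells plus 3 SD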
CHRM5 agonist = agonists of human muscarinic M5 receptor (CHRM5); activation, % at 3 µM; AID 624037; CHO-K1 hM5 cells, Fluo-8 calcium fluorescence; 0% DMSO wells, 100% maximal acetylcholine response; hit rate 0.19% among 360,000;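 active = activation above the run's mean over test compounds plus 3 SD, cut at about 23% in these data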;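 note: signal is peak over basal fluorescence ratio across the kinetic read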
CHRM4 antagonist = blocks acetylcholine activation of human M4 receptor | AID 624125 | CHO-hM4 cells, ACh EC80, Fluo-8 calcium fluorescence | hit rate 0.73% among 360,000 | inhibition, % at 3 µM | P08173;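 active = inhibition above its plate's cutoff, the mean inhibition of sample wells plus 3 SD, cut at about 27% in these data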;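 note: 0% = acetylcholine EC80 with DMSO and 100% = DMSO without agonist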
* hit, by the source's call.

SMILES	M5 PAM	M5 antag	CHRM4 agonist	M4 PAM	CHRM5 agonist	CHRM4 antagonist
O=C(NC(NC(=S)Nc1cccc(Cl)c1)C(Cl)(Cl)Cl)OCc1ccccc1 (stereo unspecified)	-21	27*	23	-15	9	17
c1ccc(CC2CCN(C3=Nc4cccc5cccc3c45)CC2)cc1	-28	17	7	-18	-13	27*
COC(=O)c1ccc2c(c1)C(C)(C)C(/C=C/c1ccc(OC)c(OC)c1OC)=[N+]2C	-7	-2	1	-9	-5	32*
CC(C)CN(CCNC(=O)CC1Oc2ccccc2NC1=O)CC(C)C (stereo unspecified)	2	-5	1	4	-4	-6
CCOC(=O)N1CCN(C(=O)c2cc3c(-c4cccc(OC)c4)nn(C)c3s2)CC1	-5	-1	5	-9	2	6
Cc1cccc(C(=O)O[C@@H]2[C@H](Cc3ccccc3)NS(=O)(=O)[C@H]3C[C@@H]4C=C[C@]23O4)c1	2	11	2	7	5	3
Cc1ccc(CNC(=O)CCc2cn(C)c3ccccc23)cc1	1	6	-1	-3	-2	7
COC1CCN(C(=O)C2CCC(=O)N(CCc3cccc(F)c3)C2)CC1 (stereo unspecified)	-2	3	1	3	-4	-10
CCOC(=O)c1ccc(N2C(=O)c3cccc4c(C(=O)O)ccc(c34)C2=O)cc1	2	-1	0	4	3	-5
CCN(CC)CCCN(C(=O)c1ccc(OC)cc1)c1nc(-c2ccc(OC)cc2)cs1	-1	6	10	49*	-19	29*
Cc1ccc(Cl)cc1NC(=O)CCC(=O)Nc1cc(Cl)ccc1C	24*	-4	1	8	-4	-3
O=C(CN1C(=O)c2ccccc2S1(=O)=O)c1ccc2c(c1)OCCO2	21*	-16	2	-2	2	-7
COc1ccc(OC)c(CN2C(=O)CN(S(C)(=O)=O)CC2(C)C(=O)Nc2c(C)cccc2C)c1 (stereo unspecified)	6	-4	8	11	2	-14
N#Cc1ccccc1Cn1cc(/C=C/[N+](=O)[O-])c2ccccc21	-1	50*	5	-13	15	16
O=C(O)CCN1C(=O)C2CCCCC2C1=O (stereo unspecified)	-2	3	1	19*	0	-16
Cc1cc(OCc2cc(C(=O)N3CCC(Oc4cccnc4)CC3)no2)cc(C)c1Cl	-24	24	19	-12	2	35*
CC(=O)Nc1ccc(-c2csc(Nc3cc(C)ccn3)n2)cc1	-1	-6	7	2	4	2
COc1ccc(CCN2C(=O)CSC2=Nc2ccc(C(C)C)cc2)cc1OC	-34	35*	11	-12	-6	37*
O=C(Nc1ccccc1OC(=O)c1ccccc1)c1ccccc1	-6	1	4	11	-1	-38
CCOC(=O)/C=c1\s/c(=C\c2ccc(-c3ccccc3)cc2)c(=O)n1CC(=O)NCc1ccc2c(c1)OCO2	16	-15	0	14	2	-2
O=C(COC(=O)c1ccccc1C(=O)OCC(=O)NCCc1c[nH]c2ccccc12)NCCc1c[nH]c2ccccc12	-38	32*	21	-10	0	43*
COc1ccc(C(=O)NCc2nnc(SCC(=O)Nc3ccccc3OC)n2C)cc1	-7	5	2	9	-4	-12
CC(O)(c1cccnc1)c1nc(-c2cccc(C#N)c2)cs1 (stereo unspecified)	-6	-8	5	19*	3	-17
COc1ccc(N2CCN(S(=O)(=O)c3ccc4c(c3)CC(C)N4C(=O)C3CC3)CC2)cc1 (stereo unspecified)	-13	27*	0	-6	-3	8
COc1cccc(/C=C/C(=O)N2CCN(S(=O)(=O)c3ccccc3)CC2)c1	-2	2	4	-3	0	-6
SMILES	M5 PAM	M5 antag	CHRM4 agonist	M4 PAM	CHRM5 agonist	CHRM4 antagonist
O=C(O)c1ccc(N2C(=O)CSC2=S)cc1	-4	13	7	-4	0	-12
CC(=O)OC1c2ccccc2C(=O)N1Cc1ccccc1Cl (stereo unspecified)	-10	6	0	-11	-2	34*
CC(C)Nc1ccc(Nc2ccnc3cc4ccccc4cc23)cc1	4	-6	7	-5	-17	-11
O=C(COc1ccccc1)NCC(=O)Nc1cccc(S(=O)(=O)NC2=NCCC2)c1	-1	-9	0	-1	0	-7
CC1CCCN(c2nc3ccsc3c(=O)s2)C1 (stereo unspecified)	-10	0	-3	-29	-7	28*
Cc1ccc(NC(=S)NCCSc2ccc(Cl)cc2)cc1	-33	17	8	-28	-15	36*
Cc1cccc(NC(=O)c2oc3ccc(S(=O)(=O)N4CCOCC4)cc3c2C)c1C	-19	11	18	-20	1	29*
C=CCn1c(SCc2ccc(C(=O)Nc3nccs3)cc2)nnc1-c1ccc(C)c(Cl)c1	-16	27*	9	-16	1	20
CCc1nc2ccc(C(=O)Nc3cccc(NS(C)(=O)=O)c3)cn2c1N(C)CCCc1ccccc1	-8	3	7	-13	-2	54*
Cc1noc(C)c1COC(=O)c1csc2c1CCCC2	-10	4	-1	1	-8	-4
CCN(CC)CC#CCOC(c1ccccc1)c1ccccc1	-32	22	-1	-24	-13	30*
O=C(CC[C@H]1O[C@@H](n2ccc(=O)[nH]c2=O)[C@H](O)[C@@H]1O)N[C@H](Cc1ccccc1)C(=O)NCc1ccccc1	1	3	0	14	2	1
CCc1ccc(NC(=O)CSc2nncn2-c2cccnc2)cc1	1	4	2	9	-1	-2
CCOC(=O)[C@@H]1[C@H]2COc3ccccc3[C@H]2N2C(=O)N(c3ccc(Cl)cc3)C(=O)[C@@]12C	-2	2	-1	-3	3	-8
CCN(CC)CCN1c2ccccc2Sc2ccccc21	-18	99*	3	-18	-7	89*
Cc1ccc(NC(=O)c2ccc(S(=O)(=O)N(C)c3ccccc3)cc2)cc1S(=O)(=O)N1CCOCC1	0	12	1	-3	0	11
CCOC(=O)c1ccc(N)cc1	-2	-4	0	-9	0	2
O=C(COc1ccc(-c2ccccc2)cc1)NNC(=O)NC1CCCCC1	-6	-2	3	-21	-2	87*
NCCCCCc1cn(CC(=O)NCCCCCCCCCCC(=O)N2CCNCC2)nn1	4	-4	1	23*	-4	-12
O=C(c1cc2ccccc2o1)N1CCN(c2ccccn2)CC1	-10	11	4	-3	0	-4
Cc1ccc(O)c([C@H](CCN(C(C)C)C(C)C)c2ccccc2)c1	-18	99*	5	-19	0	100*
COc1ccc(N2CCN(C(=O)C(=O)c3cc(OC)c(OC)c(OC)c3)CC2)cc1	-7	13	5	1	1	-14
COc1ccc(OC)c(NC(=O)CSc2nc3[nH]c(=O)[nH]c(=O)c3s2)c1	1	6	1	4	4	-5
COCCN(C(=O)Cc1coc2cc(C)c(C)cc12)c1c(N)n(Cc2ccccc2)c(=O)[nH]c1=O	-32	100*	2	3	-10	-2
